From ChEMBL document CHEMBL5247600, “Rational design of metabolically stable HDAC inhibitors: An overhaul of trifluoromethyl ketones” (Eur J Med Chem, 2022) come the findings set out here.

SMILES strings stand for the structures.

The subject of series [1] is HCT-116. Briefly: Anticancer activity against human HCT-116 cells assessed as cell growth inhibition incubated for 3 days by methylene blue staining based colorimetric assay. It counts as functional. The settings on record: HCT-116, 72 h.
The nature of series [2]: Metabolic stability in human Liver S9 fraction assessed as disappearance of compound and measured after 15 mins by LC-ESI-MS analysis. It counts as ADME, subcellular. The procedure, abridged: (§1)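 Human liver S9 fraction assay. Substrate 0.02 mM, 0.1 M buffer and 1 mM NADPH preincubated 10 min at 37 °C, then S9 (0.5 mg) added in 1 mL total; run in duplicate. Aliquots taken every 15 min or at 1 h and 2 h, residue taken up in methanol, diluted 1:1 with water and analysed by LC-ESI-MS tracking M+1 ions.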

Series [3] can be described thus: Metabolic stability in human Liver S9 fraction assessed as metabolite TFMA 90 formation and measured for 30 mins by LC-ESI-MS analysis. It counts as ADME, subcellular. The note with it: s9, 0.5 h. The procedure, abridged:
as §1

For series [4], the system named is Panel NCI-60 (60 carcinoma cell lines). As to the kind of experiment: Anticancer activity against human Panel NCI-60 (60 carcinoma cell lines) cells assessed as cell growth inhibition at 10 uM incubated for 3 days by methylene blue staining based colorimetric assay relative to control. It counts as functional. The note with it: time 3 day. On the set-up: scale not given: the % may be the effect or the level left. The method, boiled down: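 NCI-60 one-dose screen at a single concentration of 10 μM. Read-out is mean growth percentage across the panel; positive values denote cytostatic activity and negative values cytotoxicity.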

Series [5] concerns HCT-116. Briefly: Anticancer activity against human HCT-116 cells assessed as cell survival rate incubated for 3 days by methylene blue staining based colorimetric assay. It counts as functional. The note with it: HCT-116, 72 h. The method, boiled down: (§2)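 Cells kept in DMEM with 10% calf or fetal bovine serum plus penicillin/streptomycin (1000 U/ml each) at 37 °C, 5% CO2. Seeded at 5000/well (n = 3), treated next day, then after 3 days fixed/stained 30 min at room temperature with methylene blue saturated in 50% ethanol.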

Series [6] concerns NCI-H522. As to the kind of experiment: Anticancer activity against human NCI-H522 cells assessed as cell survival rate incubated for 3 days by methylene blue staining based colorimetric assay. It counts as functional. The settings on record: NCI-H522, 72 h. The procedure, abridged:
as §2

A short description of series [7]: Cytotoxicity against human RPE cells assessed as cell survival rate incubated for 3 days by methylene blue staining based colorimetric assay. It counts as toxicity. The procedure, abridged:
as §2

Series [8] can be described thus: Cytotoxicity against human WI-38 cells assessed as cell survival rate incubated for 3 days by methylene blue staining based colorimetric assay. It counts as toxicity. The procedure, abridged:
as §2

In series [9] the test system is HCT-116. Briefly: Anticancer activity against human HCT-116 cells assessed as cell survival rate at 30 uM incubated for 3 days by methylene blue staining based colorimetric assay. It counts as functional. The note with it: time 3 day. The method, boiled down:
as §2

In series [10] the test system is NCI-H522. Briefly: Anticancer activity against human NCI-H522 cells assessed as cell survival rate at 30 uM incubated for 3 days by methylene blue staining based colorimetric assay. It counts as functional. The settings on record: time 3 day. The procedure, abridged:
as §2

Series [11] can be described thus: Cytotoxicity against human RPE cells assessed as cell survival rate at 30 uM incubated for 3 days by methylene blue staining based colorimetric assay. It counts as toxicity. The note with it: time 3 day, read-out: Activity. The procedure, abridged: as §2
Series [12] in a line: Cytotoxicity against human WI-38 cells assessed as cell survival rate at 30 uM incubated for 3 days by methylene blue staining based colorimetric assay. It counts as toxicity. The settings on record: time 3 day, read-out: Activity. The procedure, abridged: as §2

On to `O=C(CCCCCCC(=O)C(F)(F)F)Nc1ccccc1`, for which the IC50 (in general, the concentration that inhibits the measured activity by half) with HCT-116 [1] amounted to 10.1 µM. Also, the Stability result in series [2] and in series [3] was “Unstable” in each case.
As for `COc1ccc(NC(=O)CCCCCCNC(=O)C(O)(O)C(F)(F)F)cc1`, the 50% inhibitory concentration (IC50) turned out to be 4.52 µM with HCT-116 [1], 3.13 µM in the series with HCT-116 [5] and 8.05 µM in the series with NCI-H522 [6]. Besides, the Activity is 37.09% in [4], 10% in the series with HCT-116 [9] and 20% with NCI-H522 [10]. In addition, the IC50 at 3 days in [7] and in series [8] was greater than 30 µM throughout. The viability at 72 h, 30 µM is greater than 50% in series [11] and greater than 80% in series [12].
